pIC50: −log10 of the molar value.
These compounds were tested against T1, B2 bradykinin receptor (Homo sapiens, UniProt P30411) (assay: Inhibition of specific binding of [3H]BK at 1 nM to human bradykinin receptor B2 expressed in CHO cells by 50%.).
T1 sequence (P30411 whole entry): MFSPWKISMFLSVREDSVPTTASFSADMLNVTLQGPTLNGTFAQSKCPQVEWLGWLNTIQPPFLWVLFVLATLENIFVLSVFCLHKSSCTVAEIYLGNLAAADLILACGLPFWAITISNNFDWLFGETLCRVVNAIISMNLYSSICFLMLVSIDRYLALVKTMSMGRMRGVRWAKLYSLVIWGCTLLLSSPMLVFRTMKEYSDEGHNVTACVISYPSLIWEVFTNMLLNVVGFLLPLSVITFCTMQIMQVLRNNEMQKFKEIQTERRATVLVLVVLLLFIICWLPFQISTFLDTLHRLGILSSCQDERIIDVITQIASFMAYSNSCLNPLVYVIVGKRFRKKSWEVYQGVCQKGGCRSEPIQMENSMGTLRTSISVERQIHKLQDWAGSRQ
Format: cell-based
How it was run: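 Intact CHO (dhfr−) cells stably expressing human B2, seeded 3.0 × 10⁴/well for 1 day. Incubated with [3H]BK and compound 2 h at 4 °C in HEPES/N-methyl-D-glucamine buffer pH 7.2 with enalaprilat, bacitracin and 0.1% BSA. Cells lysed in SDS/NaOH and counted; nonspecific binding with 1 μM BK. Three experiments.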
`CNC(=O)c1ccc(/C=C/C(=O)NCC(=O)N(C)c2ccc(Cl)c(COc3cccc4c(N5CCCCCC5)cc(C)nc34)c2Cl)cc1` was tested, and the pIC50 was 7.43. In the case of `CC(=O)Nc1ccc(/C=C/C(=O)NCC(=O)N(C)c2ccc(Cl)c(COc3cccc4c(N(C)C)cc(C)nc34)c2Cl)cc1C.Cl.Cl.Cl.Cl`, the pIC50 was 8.32. For `Cc1cc(N2CCOCC2)c2cccc(OCc3c(Cl)ccc(N(C)C(=O)CNC(=O)/C=C/c4ccc(NC(=O)c5ccncc5)cc4)c3Cl)c2n1.Cl`, the pIC50 was 9.00. In the case of `CNC(=O)c1ccc(/C=C/C(=O)NCC(=O)N(C)c2ccc(Cl)c(COc3cccc4c(N(C)C)cc(C)nc34)c2Cl)cn1.Cl`, the pIC50 was 8.80. In the case of `CNC(=O)c1ccc(/C=C/C(=O)NCC(=O)N(C)c2ccc(Cl)c(COc3cccc4c(NCCOC)cc(C)nc34)c2Cl)cc1`, the pIC50 was 7.39. For `Cc1cc(N2CCCCC2)c2cccc(OCc3c(Cl)ccc(N(C)C(=O)CNC(=O)/C=C/c4ccc(NC(=O)c5ccncc5)cc4)c3Cl)c2n1.Cl`, the pIC50 was 8.80. Work on `Cc1cc(N2CCOCC2)c2cccc(OCc3c(Cl)ccc(N(C)C(=O)CNC(=O)/C=C/c4ccc(C(=O)N(C)C)cc4)c3Cl)c2n1` yielded a pIC50 of 9.06. `CC(=O)Nc1ccc(/C=C/C(=O)NCC(=O)N(C)c2ccc(Cl)c(COc3cccc4c(N5CCOCC5)cc(C)nc34)c2Cl)cn1` gave a pIC50 of 8.74. For `Cc1cc(N(C)C)c2cccc(OCc3c(Cl)ccc(N(C)C(=O)CNC(=O)/C=C/c4ccc(C(=O)Nc5ccncc5)cc4)c3Cl)c2n1.Cl`, the pIC50 was 9.15. Compound `CNC(=O)c1ccc(/C=C/C(=O)NCC(=O)N(C)c2ccc(Cl)c(COc3cccc4c(N5CCOCC5)cc(C)nc34)c2Cl)cn1.Cl` has a pIC50 of 8.96. In the case of `Cc1cc(N(C)C)c2cccc(OCc3c(Cl)ccc(N(C)C(=O)CNC(=O)/C=C/c4ccc(C(=O)N(C)C)nc4)c3Cl)c2n1.Cl.Cl.Cl.Cl`, the pIC50 was 8.40. For `CC(=O)Nc1ccc(/C=C/C(=O)NCC(=O)N(C)c2ccc(Cl)c(COc3cccc4c(N(C)C)cc(C)nc34)c2Cl)cn1.Cl`, the pIC50 was 8.38. For `CNC(=O)c1ccc(/C=C/C(=O)NCC(=O)N(C)c2ccc(Cl)c(COc3cccc4c(N5CCCCC5)cc(C)nc34)c2Cl)cc1.Cl.Cl.Cl.Cl`, the pIC50 was 8.96. In the case of `CNC(=O)c1ccc(/C=C/C(=O)NCC(=O)N(C)c2ccc(Cl)c(COc3cccc4c(N5CCOCC5)cc(C)nc34)c2Cl)cc1.Cl.Cl.Cl.Cl`, the pIC50 was 8.57.

What follows are compounds tested on CHO (assay: Relative agonistic activity in IP formation compared to BK (10 nM) IPs in CHO cells expressing the cloned human B2 receptor at 1 uM concentration).
Format: functional, Cricetulus griseus
How it was run: (§1)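 Human B2-CHO cells labeled 24 h with [3H]inositol (1 μCi/mL). Preincubated in PBS/0.2% BSA with 10 mM LiCl for 30 min at 37 °C, then compound for 30 min at 37 °C. Stopped with 5% TCA. IP1–IP3 separated on AG 1-X8 and counted. Basal counts subtracted; response expressed relative to 10 nM BK.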
With `Cc1cc(N2CCOCC2)c2cccc(OCc3c(Cl)ccc(N(C)C(=O)CNC(=O)/C=C/c4ccc(NC(=O)c5ccncc5)cc4)c3Cl)c2n1.Cl` the Relative agonistic activity was -0.1%. For `Cc1cc(N2CCCCC2)c2cccc(OCc3c(Cl)ccc(N(C)C(=O)CNC(=O)/C=C/c4ccc(NC(=O)c5ccncc5)cc4)c3Cl)c2n1.Cl`, the Relative agonistic activity was 5.6%. Work on `CNC(=O)c1ccc(/C=C/C(=O)NCC(=O)N(C)c2ccc(Cl)c(COc3cccc4c(N5CCCCC5)cc(C)nc34)c2Cl)cc1.Cl.Cl.Cl.Cl` yielded a Relative agonistic activity of 4.4%. Compound `CNC(=O)c1ccc(/C=C/C(=O)NCC(=O)N(C)c2ccc(Cl)c(COc3cccc4c(N5CCOCC5)cc(C)nc34)c2Cl)cc1.Cl.Cl.Cl.Cl` has a Relative agonistic activity of 0.9%.

These compounds were tested on CHO (assay: Relative agonistic activity in IP formation compared to BK (10 nM) IPs in CHO cells expressing the cloned human B2 receptor at 10 uM concentration).
Format: functional, Cricetulus griseus
How it was run: as §1
Work on `Cc1cc(N2CCOCC2)c2cccc(OCc3c(Cl)ccc(N(C)C(=O)CNC(=O)/C=C/c4ccc(NC(=O)c5ccncc5)cc4)c3Cl)c2n1.Cl` yielded a Relative agonistic activity of 0.9%. With `Cc1cc(N2CCCCC2)c2cccc(OCc3c(Cl)ccc(N(C)C(=O)CNC(=O)/C=C/c4ccc(NC(=O)c5ccncc5)cc4)c3Cl)c2n1.Cl` the Relative agonistic activity was 5.3%. Work on `CNC(=O)c1ccc(/C=C/C(=O)NCC(=O)N(C)c2ccc(Cl)c(COc3cccc4c(N5CCCCC5)cc(C)nc34)c2Cl)cc1.Cl.Cl.Cl.Cl` yielded a Relative agonistic activity of 4.2%. With `CNC(=O)c1ccc(/C=C/C(=O)NCC(=O)N(C)c2ccc(Cl)c(COc3cccc4c(N5CCOCC5)cc(C)nc34)c2Cl)cc1.Cl.Cl.Cl.Cl` the Relative agonistic activity was -1.9%.

Each compound was assayed against T2, B2 bradykinin receptor (Cavia porcellus, UniProt O70526) (assay: Inhibition of specific binding of [3H]BK at 0.06 nM to bradykinin receptor B2 in guinea pig ileum membrane preparations by 50%.).
T2 sequence (O70526 whole entry): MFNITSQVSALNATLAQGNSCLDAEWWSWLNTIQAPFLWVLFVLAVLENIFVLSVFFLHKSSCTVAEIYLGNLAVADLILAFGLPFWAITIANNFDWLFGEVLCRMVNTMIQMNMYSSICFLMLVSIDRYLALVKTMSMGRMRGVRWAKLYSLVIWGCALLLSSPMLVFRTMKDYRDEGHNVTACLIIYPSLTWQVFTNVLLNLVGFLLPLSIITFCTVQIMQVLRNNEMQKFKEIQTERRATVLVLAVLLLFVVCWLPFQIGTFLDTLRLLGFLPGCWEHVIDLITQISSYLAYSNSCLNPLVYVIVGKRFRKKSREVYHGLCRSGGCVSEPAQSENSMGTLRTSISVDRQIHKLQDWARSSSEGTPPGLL
Format: cell membranes
How it was run: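 Ileum membranes from male Hartley guinea pigs, 0.2 mg protein/mL, in TES pH 6.8 containing phenanthroline, bacitracin, DTT, captopril and 0.1% BSA. Incubated with [3H]BK and compound at room temperature for 60 min. GF/B filtration, scintillation counting; nonspecific binding with 1 μM BK. Three experiments.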
Compound `CNC(=O)c1ccc(/C=C/C(=O)NCC(=O)N(C)c2ccc(Cl)c(COc3cccc4c(N5CCCCCC5)cc(C)nc34)c2Cl)cc1` has a pIC50 of 6.08. With `CC(=O)Nc1ccc(/C=C/C(=O)NCC(=O)N(C)c2ccc(Cl)c(COc3cccc4c(N(C)C)cc(C)nc34)c2Cl)cc1C.Cl.Cl.Cl.Cl` the pIC50 was 7.68. For `Cc1cc(N2CCOCC2)c2cccc(OCc3c(Cl)ccc(N(C)C(=O)CNC(=O)/C=C/c4ccc(NC(=O)c5ccncc5)cc4)c3Cl)c2n1.Cl`, the pIC50 was 7.54. With `CNC(=O)c1ccc(/C=C/C(=O)NCC(=O)N(C)c2ccc(Cl)c(COc3cccc4c(N(C)C)cc(C)nc34)c2Cl)cn1.Cl` the pIC50 was 8.92. For `CNC(=O)c1ccc(/C=C/C(=O)NCC(=O)N(C)c2ccc(Cl)c(COc3cccc4c(NCCOC)cc(C)nc34)c2Cl)cc1`, the pIC50 was 7.31. Work on `Cc1cc(N2CCCCC2)c2cccc(OCc3c(Cl)ccc(N(C)C(=O)CNC(=O)/C=C/c4ccc(NC(=O)c5ccncc5)cc4)c3Cl)c2n1.Cl` yielded a pIC50 of 7.12. `Cc1cc(N2CCOCC2)c2cccc(OCc3c(Cl)ccc(N(C)C(=O)CNC(=O)/C=C/c4ccc(C(=O)N(C)C)cc4)c3Cl)c2n1` gave a pIC50 of 7.37. With `CC(=O)Nc1ccc(/C=C/C(=O)NCC(=O)N(C)c2ccc(Cl)c(COc3cccc4c(N5CCOCC5)cc(C)nc34)c2Cl)cn1` the pIC50 was 7.19. Compound `Cc1cc(N(C)C)c2cccc(OCc3c(Cl)ccc(N(C)C(=O)CNC(=O)/C=C/c4ccc(C(=O)Nc5ccncc5)cc4)c3Cl)c2n1.Cl` has a pIC50 of 8.29. Compound `CNC(=O)c1ccc(/C=C/C(=O)NCC(=O)N(C)c2ccc(Cl)c(COc3cccc4c(N5CCOCC5)cc(C)nc34)c2Cl)cn1.Cl` has a pIC50 of 7.07. Work on `Cc1cc(N(C)C)c2cccc(OCc3c(Cl)ccc(N(C)C(=O)CNC(=O)/C=C/c4ccc(C(=O)N(C)C)nc4)c3Cl)c2n1.Cl.Cl.Cl.Cl` yielded a pIC50 of 8.09. `CC(=O)Nc1ccc(/C=C/C(=O)NCC(=O)N(C)c2ccc(Cl)c(COc3cccc4c(N(C)C)cc(C)nc34)c2Cl)cn1.Cl` was tested, and the pIC50 was 8.20. For `CNC(=O)c1ccc(/C=C/C(=O)NCC(=O)N(C)c2ccc(Cl)c(COc3cccc4c(N5CCCCC5)cc(C)nc34)c2Cl)cc1.Cl.Cl.Cl.Cl`, the pIC50 was 7.17. Work on `CNC(=O)c1ccc(/C=C/C(=O)NCC(=O)N(C)c2ccc(Cl)c(COc3cccc4c(N5CCOCC5)cc(C)nc34)c2Cl)cc1.Cl.Cl.Cl.Cl` yielded a pIC50 of 7.92.

These compounds were tested on Cavia porcellus (assay: In vivo functional antagonistic activity in inhibiting BK (5 ug/kg, i.v.) induced bronchoconstriction in guinea pigs by 100 ug/kg iv administration).
How it was run: (§2)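 Male Hartley guinea pigs (470–750 g), fasted overnight, pentobarbital 30 mg/kg i.p., ventilated 10 mL/kg at 60 breaths/min, alcuronium 0.5 mg/kg i.v., propranolol 10 mg/kg s.c. BK in saline/0.1% BSA i.v.; compound in 5% citric acid i.v. 25 min after first BK, BK repeated 5 min later. Peak insufflation pressure rise (Konzett–Rössler); % inhibition versus vehicle, n = 3–4.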
With `CC(=O)Nc1ccc(/C=C/C(=O)NCC(=O)N(C)c2ccc(Cl)c(COc3cccc4c(N(C)C)cc(C)nc34)c2Cl)cc1C.Cl.Cl.Cl.Cl` the Inhibition was 94.7%. With `CC(=O)Nc1ccc(/C=C/C(=O)NCC(=O)N(C)c2ccc(Cl)c(COc3cccc4c(N5CCOCC5)cc(C)nc34)c2Cl)cn1` the Inhibition was 47.8%. `CNC(=O)c1ccc(/C=C/C(=O)NCC(=O)N(C)c2ccc(Cl)c(COc3cccc4c(N5CCOCC5)cc(C)nc34)c2Cl)cn1.Cl` gave an Inhibition of 72.3%.

These compounds were tested on Cavia porcellus (assay: In vivo functional antagonistic activity in inhibiting BK (5 ug/kg, i.v.) induced bronchoconstriction in guinea pigs by 10 ug/kg iv administration).
How it was run: as §2
For `CNC(=O)c1ccc(/C=C/C(=O)NCC(=O)N(C)c2ccc(Cl)c(COc3cccc4c(N(C)C)cc(C)nc34)c2Cl)cn1.Cl`, the Inhibition was 85.5%. Work on `Cc1cc(N(C)C)c2cccc(OCc3c(Cl)ccc(N(C)C(=O)CNC(=O)/C=C/c4ccc(C(=O)Nc5ccncc5)cc4)c3Cl)c2n1.Cl` yielded an Inhibition of 86.3%. For `Cc1cc(N(C)C)c2cccc(OCc3c(Cl)ccc(N(C)C(=O)CNC(=O)/C=C/c4ccc(C(=O)N(C)C)nc4)c3Cl)c2n1.Cl.Cl.Cl.Cl`, the Inhibition was 89.7%. With `CC(=O)Nc1ccc(/C=C/C(=O)NCC(=O)N(C)c2ccc(Cl)c(COc3cccc4c(N(C)C)cc(C)nc34)c2Cl)cn1.Cl` the Inhibition was 89.4%.

From ChEMBL document CHEMBL1148313, “A new class of nonpeptide bradykinin B(2) receptor ligand, incorporating a 4-aminoquinoline framework. Identification of a key pharmacophore to determine species difference and agonist/antagonist profile” (J Med Chem, 2004)
